# Test results taken from PubChem BioAssay.
# The source made the active and inactive calls.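 The calls were made as follows, unless noted: active = fluorescence slope higher than the sample average by over 3 SD (cut at about -0.22 in these data, passing the limit was not always enough); inactive = the rest.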
# Tests used:
# [1] = inhibitors of TNFa-induced NFkB p65 translocation, primary screen, imaging, HUVEC, MLSMR starter and 10KST1 sets (AID 438;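 active = inhibition above 20% together with a positive visual image hit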;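 also: compound added about 3h40 before a 20 min TNFalpha stimulation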;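 as to inhibition: signal is the nuclear over cytoplasmic p65 intensity ratio per well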); conditions: HUVEC TNFa-induced p65 nuclear translocation; cell count: measured here: nuclei count (cytotoxicity indicator), at 2.08 µM; inhibition: at 2 µM, stronger effect = higher value, 0% TNFa-plus-vehicle, 100% no-TNFa wells
# [2] = inhibitors of mutant huntingtin aggregation, primary screen, imaging, exon1htt(103Q)mCFP cells, high-content imaging (AID 483;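 active = visual image review flags a hit and inhibition of aggregation exceeds 20%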;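 also: compound exposure lasted 3 days before fixation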;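 as to nuclei count: percent of the per-plate median nuclei count of sample wells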); conditions: exon1htt(103Q)mCFP cell line, aggregate imaging, at 2 µM; inhibition of aggregation: stronger effect = higher value; nuclei count: measured here: cell count, toxicity
# [3] = inhibitors of E-selectin induction by TNFa, primary screen, imaging, HUVEC, immunofluorescence, MLSMR starter and 10KST1 sets (AID 487;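 active = visually confirmed hit in the image check and inhibition above 20%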;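 as to inhibition: signal is fraction of cell area covered by stained E-selectin grains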;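 as to nuclei count: 100% = median nuclei count of all wells on the same plate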); conditions: HUVEC TNFalpha-induced E-selectin immunofluorescence imaging, at 2 µM; inhibition: stronger effect = higher value; nuclei count: measured here: cell number, toxicity
# [4] = biological target: Voltage-gated potassium channel subunit beta-2 (Rattus norvegicus) (UniProt P62483); test: KvBeta enzyme negative modulators, primary screen, biochemical, NADPH fluorescence (AID 622); conditions: recombinant KvBeta, 4-cyanobenzaldehyde reduction, at 10 µM, stronger effect = higher value;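 also: slope of raw intensity against log time taken from 70 to 1610 s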
# Sequence of Voltage-gated potassium channel subunit beta-2 (Rattus norvegicus) (P62483 whole entry, looked up): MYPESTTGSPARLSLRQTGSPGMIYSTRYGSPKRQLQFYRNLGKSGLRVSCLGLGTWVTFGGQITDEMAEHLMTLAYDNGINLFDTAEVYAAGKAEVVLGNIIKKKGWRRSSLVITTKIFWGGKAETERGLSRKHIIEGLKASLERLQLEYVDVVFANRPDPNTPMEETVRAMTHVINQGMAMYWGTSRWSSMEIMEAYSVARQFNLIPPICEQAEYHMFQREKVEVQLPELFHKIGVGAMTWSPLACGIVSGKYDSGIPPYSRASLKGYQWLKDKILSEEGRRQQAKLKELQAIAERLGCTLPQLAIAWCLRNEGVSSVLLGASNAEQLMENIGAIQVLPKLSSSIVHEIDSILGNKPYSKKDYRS
# [5] = biological target: Voltage-gated potassium channel subunit beta-2 (Rattus norvegicus) (UniProt P62483); test: KvBeta positive modulators, primary screen, biochemical, NADPH fluorescence (AID 623;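 active = NADPH fluorescence slope more negative than the mean of all samples by about 3 SD, 99.7% confidence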;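 also: fluorescence intensity change per second fitted from 20 to 320 s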); conditions: Recombinant KvBeta, NADPH fluorescence decrease slope, 10 min; at 10 µM; stronger effect = lower value
# [6] = biological target: Alpha-2C adrenergic receptor (Homo sapiens) (UniProt P18825); test: modulators of alpha2C/GIRK thallium flux, primary screen, cell-based, HEK293 alpha2C/GIRK1/2 (AID 624;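 active = fluorescence slope after compound addition differing from the mean of all screened samples at 99.7% confidence, in either direction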;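 also: slope of fluorescence ratio to pre-addition baseline per second over 15 to 24 s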); conditions: thallium flux BTC fluorescence, at 10 µM, actives lie on both sides
# Sequence of Alpha-2C adrenergic receptor (Homo sapiens) (P18825 whole entry, looked up): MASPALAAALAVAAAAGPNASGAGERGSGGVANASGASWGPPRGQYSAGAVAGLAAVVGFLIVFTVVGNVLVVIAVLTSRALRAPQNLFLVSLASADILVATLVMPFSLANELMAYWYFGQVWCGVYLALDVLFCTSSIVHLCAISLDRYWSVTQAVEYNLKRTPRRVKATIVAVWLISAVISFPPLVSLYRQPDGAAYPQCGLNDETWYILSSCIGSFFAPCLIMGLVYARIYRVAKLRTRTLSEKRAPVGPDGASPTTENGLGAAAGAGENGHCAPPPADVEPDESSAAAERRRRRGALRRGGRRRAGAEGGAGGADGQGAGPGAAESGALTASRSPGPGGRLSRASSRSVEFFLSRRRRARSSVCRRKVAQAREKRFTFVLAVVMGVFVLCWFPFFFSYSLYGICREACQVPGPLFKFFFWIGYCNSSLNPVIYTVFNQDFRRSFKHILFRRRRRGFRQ
# [7] = inhibitors of larval lipid processing in zebrafish, primary screen, whole organism, PED6 fluorescence, gall bladder and intestine (AID 686;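 active = a full or partial loss of lipid-probe fluorescence in the fish gall bladder, intestine or both, judged by eye; inactive = no fluorescence loss, or compound toxic to the fish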;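 also: larvae 5 to 7 days old with five fish per well; signal comes from phospholipase A2 cleavage of quenched PED6 carried via bile; overnight exposure to compound and PED6 before scoring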); conditions: Zebrafish larvae PED6 lipid processing, fluorescence scoring; screened at 20 µM (by protocol)
# Summary of the method: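 system = live zebrafish larvae aged 5-7 days, whole organism | probe or stimulus = ingested quenched lipid PED6 at 100 nM | doses = 20 µM single dose | timing = overnight exposure | detection = fluorescence microscopy with visual scoring of gall bladder and intestine | read-out = visual per-well fluorescence inhibition score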
# [8] = inhibitors of Sendai virus-induced IRF3 signaling, primary screen, TLR/RLR signaling modifier project, cell-based, Sendai virus stimulus, luciferase, 10K MLSCN set (AID 602276;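 active = inhibition at or above 50% at 10 µM; inactive = inhibition below 50%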;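 also: firefly luciferase from ISG56 promoter only with Renilla not read in this screen; 0% = Sendai virus plus DMSO and 100% = medium plus DMSO without virus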); conditions: HEK293 RL24 IRF3 luciferase reporter, at 10 µM, stronger effect = higher value
# [9] = inhibitors of poly I:C-induced TLR3 signaling, primary screen, cell-based, poly I:C stimulus, luciferase, 10K MLSCN set (AID 602277;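 active = inhibition of the reporter signal at or above 50%; inactive = inhibition below 50%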); conditions: HEK293-TLR3 RL24 IRF3 luciferase reporter, at 10 µM, stronger effect = higher value
SMILES,cell count [1],inhibition [1],inhibition of aggregation [2],nuclei count [2] [%],inhibition [3],nuclei count [3] [%],fluorescence slope [4],NADPH fluorescence slope [5],slope [6],outcome [7],inhibition [8],inhibition [9]
COc1ccccc1C(=O)NCC(=O)Nc1ccccc1,258,-2.3% (inactive),14.2% (inactive),94.4,59% (inactive),27.8,-0.451 (inactive),-4.6e-05 (inactive),0.00528 (inactive),inactive,6.26% (inactive),8.93% (inactive)
CSc1nnc(-c2cnccn2)n1Cc1ccccc1,386,2.9% (inactive),-2.6% (inactive),101,5.7% (inactive),121,-0.481 (inactive),-5.6e-07 (inactive),0.00544 (inactive),inactive,-5.1% (inactive),2.59% (inactive)
c1cnc(NCCNc2ncccn2)nc1,709,-5% (inactive),11.9% (inactive),132,-57.1% (inactive),124,-0.346 (inactive),-4.1e-05 (inactive),0.00555 (inactive),inactive,5.48% (inactive),2.33% (inactive)
Cc1cccc(OCC(=O)Nc2cc(C)ccc2O)c1,311,0.5% (inactive),-9.5% (inactive),95.3,-15.1% (inactive),87.8,-0.446 (inactive),-2.2e-05 (inactive),0.00484 (inactive),inactive,10.8% (inactive),15.6% (inactive)
c1cc2c(cc1C1CCCN1)OCCCO2 (stereo not drawn),411,-7.9% (inactive),-16.6% (inactive),116,-44% (inactive),116,-0.418 (inactive),1.8e-05 (inactive),0.00434 (inactive),inactive,-9.84% (inactive),-8.78% (inactive)
COc1ccc(-c2noc(CSc3nc4ccccc4c(=O)n3-c3ccccc3)n2)cc1OC,498,-1.8% (inactive),12.7% (inactive),96.7,-114% (inactive),128,-0.412 (inactive),-4.5e-05 (inactive),0.0108 (active),inactive,23.5% (inactive),26.1% (inactive)
NS(=O)(=O)c1ccc(NC(=O)CSc2nnc(Cc3cccs3)n2-c2ccccc2)cc1,253,-10.8% (inactive),7.5% (inactive),73.5,-24.9% (inactive),100,-0.45 (inactive),-4.3e-05 (inactive),0.00519 (inactive),inactive,17.4% (inactive),21.4% (inactive)
Cc1nn(C(=O)c2ccccc2)c2c1C(=O)CC(C)(C)C2,380,1.3% (inactive),-11.8% (inactive),104,-114% (inactive),112,-0.419 (inactive),-1e-05 (inactive),0.00514 (inactive),inactive,18.8% (inactive),17.1% (inactive)
COc1nc(-c2ccc(Cl)cc2)ccc1-c1noc(-c2ccncc2)n1,332,1.5% (inactive),-4.2% (inactive),97.5,-31.6% (inactive),114,-0.223 (inactive),-1.2e-07 (inactive),0.00449 (inactive),inactive,6.3% (inactive),-7.25% (inactive)
CC(C(=O)NC(=O)NC1CCCCC1)N1CCN(c2ccccn2)CC1 (stereo not drawn),611,-16.9% (inactive),8.1% (inactive),107,0.2% (inactive),134,-0.397 (inactive),-4.4e-05 (inactive),0.00612 (inactive),inactive,5.51% (inactive),9.31% (inactive)
O=C(CSCc1n[nH]c(=O)[nH]1)NCCOc1cccc(Oc2ccccc2)c1,615,-13% (inactive),8.5% (inactive),77.7,-16.1% (inactive),105,-0.417 (inactive),-6.7e-05 (inactive),0.00545 (inactive),inactive,-14.2% (inactive),2.61% (inactive)
CCn1c(SCC(=O)Nc2ccccc2N2CCCCC2)nc2c1c(=O)n(C)c(=O)n2C,490,-5.6% (inactive),19.9% (inactive),93.1,-15.6% (inactive),89.4,-0.338 (inactive),-6.7e-05 (inactive),0.00404 (inactive),inactive,16.1% (inactive),18.7% (inactive)
COCCn1c(Sc2nc(C)cs2)nc2c1c(=O)[nH]c(=O)n2C,422,5% (inactive),-38.9% (inactive),105,-78.3% (inactive),78.1,-0.475 (inactive),-1.5e-05 (inactive),0.00482 (inactive),inactive,17.1% (inactive),11.3% (inactive)
Cc1nnc(SCc2cccc(Oc3ccccc3)c2)n1N,701,-4.2% (inactive),2.8% (inactive),108,-59.1% (inactive),105,-0.384 (inactive),-3e-05 (inactive),0.00543 (inactive),inactive,-4.43% (inactive),98.8% (active)
